Assay results published in ChEMBL document CHEMBL1150054, “Studies on the synthesis of sesquiterpene lactones, 14. Syntheses of (-)-arbusclin D and (+)-4-EPI-arbusclin D: the stereochemical assignment of arbusclin D” (1992).
The source made the active and inactive calls. The rule behind the calls is not given here.

Key:
[1] = system: Brassica juncea; experiment: Growth regulatory activity in Brassica juncea assessed as complete inhibition of stem growth at 1000 ppm after 10 days; assay type: functional, organism-based
[2] = system: Echinochloa frumentacea; experiment: Growth regulatory activity in Echinochloa frumentacea assessed as inhibition of stem growth at 250 ppm after 10 days; assay type: functional, organism-based
[3] = system: Brassica juncea; experiment: Growth regulatory activity in Brassica juncea assessed as complete inhibition of root growth at 1000 ppm after 10 days; assay type: functional, organism-based
[4] = system: Brassica juncea; experiment: Growth regulatory activity in Brassica juncea assessed as inhibition of stem growth at 500 ppm after 10 days; assay type: functional, organism-based
[5] = system: Cucumis sativus; experiment: Growth regulatory activity in Cucumis sativus assessed as complete inhibition of root growth at 500 ppm after 10 days; assay type: functional, organism-based
[6] = system: Cucumis sativus; experiment: Growth regulatory activity in Cucumis sativus assessed as complete inhibition of root growth at 250 ppm after 10 days; assay type: functional, organism-based
[7] = system: Echinochloa frumentacea; experiment: Growth regulatory activity in Echinochloa frumentacea assessed as inhibition of stem growth at 500 ppm after 10 days; assay type: functional, organism-based
[8] = system: Cucumis sativus; experiment: Growth regulatory activity in Cucumis sativus assessed as complete inhibition of root growth at 1000 ppm after 10 days; assay type: functional, organism-based
[9] = system: Echinochloa frumentacea; experiment: Growth regulatory activity in Echinochloa frumentacea assessed as complete inhibition of root growth at 1000 ppm after 10 days; assay type: functional, organism-based
[10] = system: Cucumis sativus; experiment: Growth regulatory activity in Cucumis sativus assessed as complete inhibition of stem growth at 250 ppm after 10 days; assay type: functional, organism-based
[11] = system: Echinochloa frumentacea; experiment: Growth regulatory activity in Echinochloa frumentacea assessed as complete inhibition of stem growth at 1000 ppm after 10 days; assay type: functional, organism-based
[12] = system: Cucumis sativus; experiment: Growth regulatory activity in Cucumis sativus assessed as complete inhibition of stem growth at 1000 ppm after 10 days; assay type: functional, organism-based
[13] = system: Echinochloa frumentacea; experiment: Growth regulatory activity in Echinochloa frumentacea assessed as complete inhibition of root growth at 500 ppm after 10 days; assay type: functional, organism-based
[14] = system: Brassica juncea; experiment: Growth regulatory activity in Brassica juncea assessed as complete inhibition of root growth at 500 ppm after 10 days; assay type: functional, organism-based
[15] = system: Cucumis sativus; experiment: Growth regulatory activity in Cucumis sativus assessed as complete inhibition of stem growth at 500 ppm after 10 days; assay type: functional, organism-based
[16] = system: Cucumis sativus; experiment: Growth regulatory activity in Cucumis sativus assessed as inhibition of root growth at 500 ppm after 10 days; assay type: functional, organism-based
[17] = system: Echinochloa frumentacea; experiment: Growth regulatory activity in Echinochloa frumentacea assessed as inhibition of stem growth at 1000 ppm after 10 days; assay type: functional, organism-based
[18] = system: Brassica juncea; experiment: Growth regulatory activity in Brassica juncea assessed as inhibition of root growth at 1000 ppm after 10 days; assay type: functional, organism-based
[19] = system: Echinochloa frumentacea; experiment: Growth regulatory activity in Echinochloa frumentacea assessed as inhibition of root growth at 1000 ppm after 10 days; assay type: functional, organism-based
[20] = system: Cucumis sativus; experiment: Growth regulatory activity in Cucumis sativus assessed as inhibition of root growth at 250 ppm after 10 days; assay type: functional, organism-based
[21] = system: Cucumis sativus; experiment: Growth regulatory activity in Cucumis sativus assessed as inhibition of stem growth at 250 ppm after 10 days; assay type: functional, organism-based
[22] = system: Cucumis sativus; experiment: Growth regulatory activity in Cucumis sativus assessed as complete inhibition of root growth at 100 ppm after 10 days; assay type: functional, organism-based
[23] = system: P388; experiment: Growth inhibition of mouse P388 cells at 0.1 ug/mL after 48 hrs relative to control; assay type: functional; conditions: P388, 48 h, read-out: GI
How it was run: (§1)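 P-388 murine lymphocytic leukemia cells incubated with compound 48 h at 37° under humidified 5% CO2; cells counted by Coulter counter. Inhibitory ratio (%) = (1 − (T − C0)/(C − C0)) × 100, where T is the count with compound, C the count without compound and C0 the count at culture start.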

[24] = system: P388; experiment: Growth inhibition of mouse P388 cells at 10 ug/mL after 48 hrs relative to control; assay type: functional; conditions: P388, 48 h, read-out: GI; how it was run: as §1
[25] = system: Echinochloa frumentacea; experiment: Growth regulatory activity in Echinochloa frumentacea assessed as complete inhibition of root growth at 250 ppm after 10 days; assay type: functional, organism-based
[26] = system: Brassica juncea; experiment: Growth regulatory activity in Brassica juncea assessed as inhibition of stem growth at 250 ppm after 10 days; assay type: functional, organism-based
[27] = system: Brassica juncea; experiment: Growth regulatory activity in Brassica juncea assessed as inhibition of root growth at 250 ppm after 10 days; assay type: functional, organism-based
[28] = system: P388; experiment: Growth inhibition of mouse P388 cells at 1 ug/mL after 48 hrs relative to control; assay type: functional; conditions: P388, 48 h, read-out: GI; how it was run: as §1
[29] = system: P388; experiment: Growth inhibition of mouse P388 cells at 0.01 ug/mL after 48 hrs relative to control; assay type: functional; conditions: P388, 48 h, read-out: GI; how it was run: as §1
[30] = system: Cucumis sativus; experiment: Growth regulatory activity in Cucumis sativus assessed as inhibition of stem growth at 100 ppm after 10 days; assay type: functional, organism-based
[31] = system: Cucumis sativus; experiment: Growth regulatory activity in Cucumis sativus assessed as inhibition of root growth at 100 ppm after 10 days; assay type: functional, organism-based
[32] = system: Brassica juncea; experiment: Growth regulatory activity in Brassica juncea assessed as complete inhibition of stem growth at 500 ppm after 10 days; assay type: functional, organism-based
[33] = system: Brassica juncea; experiment: Growth regulatory activity in Brassica juncea assessed as complete inhibition of root growth at 250 ppm after 10 days; assay type: functional, organism-based
[34] = system: Echinochloa frumentacea; experiment: Growth regulatory activity in Echinochloa frumentacea assessed as complete inhibition of stem growth at 500 ppm after 10 days; assay type: functional, organism-based
[35] = system: Echinochloa frumentacea; experiment: Growth regulatory activity in Echinochloa frumentacea assessed as inhibition of root growth at 500 ppm after 10 days; assay type: functional, organism-based
[36] = system: Brassica juncea; experiment: Growth regulatory activity in Brassica juncea assessed as inhibition of root growth at 500 ppm after 10 days; assay type: functional, organism-based

Structure (SMILES) | Activity [1] | Activity [3] | Activity [5] | Activity [8] | Activity [9] | Activity [11] | Activity [12] | Activity [13] | Activity [14] | Activity [15] | Activity [16] | inhibition of growth at 0.1 µg/mL [23] | inhibition of growth at 10 µg/mL [24] | inhibition of growth at 1 µg/mL [28] | also measured
CC(=O)OCC1=C2CC[C@@]3(C)CCC[C@@](C)(O)[C@@H]3[C@H]2OC1=O | Active | Active |  |  |  |  |  |  |  |  |  |  |  |  | Activity [2]: Active
C[C@@H]1C(=O)O[C@H]2C1CC[C@@]1(C)CCC[C@@](C)(O)[C@H]21 (stereo not given in full) | Active | Active | Active | Active | Active | Active | Active | Active | Active | Active |  |  |  |  | Activity [4]: Active; Activity [6]: Active; Activity [7]: Active; Activity [10]: Active
C[C@]12CCC[C@@](C)(O)[C@@H]1[C@H]1OC(=O)C(CO)=C1CC2 |  |  |  | Active |  |  |  |  |  |  | Active |  |  |  | Activity [17]: Active; Activity [18]: Active; Activity [19]: Active; Activity [20]: Active
C[C@]12CCC[C@@](C)(O)[C@@H]1[C@H]1OC(=O)C(CCl)=C1CC2 | Active | Active | Active | Active | Active | Active | Active | Active | Active | Active |  | 26% | 103% | 65% | Activity [4]: Active; Activity [21]: Active; Activity [22]: Active; Activity [6]: Active; Activity [7]: Active; Activity [25]: Active; Activity [26]: Active; Activity [27]: Active
COc1cccc2c1C(=O)c1c(O)c3c(c(O)c1C2=O)C[C@@](O)(C(=O)CO)C[C@@H]3O[C@H]1C[C@H](N)[C@H](O)[C@H](C)O1 [DOXORUBICIN] |  |  |  |  |  |  |  |  |  |  |  | 99% |  | 105% | inhibition of growth at 0.01 µg/mL [29]: 38%
C=C1C(=O)O[C@@H]2[C@@H]3[C@](C)(CCC[C@@]3(C)O)CC[C@@H]12 [ARBUSCULIN A] | Active | Active | Active | Active | Active | Active | Active | Active | Active | Active | Active | 2% | 101% | 45% | Activity [21]: Active; Activity [30]: Active; Activity [31]: Active; Activity [32]: Active; Activity [33]: Active; Activity [26]: Active; Activity [20]: Active; Activity [34]: Active
C[C@]12CCC[C@@](C)(O)[C@@H]1[C@H]1OC(=O)C(CBr)=C1CC2 | Active | Active |  |  | Active | Active | Active |  |  |  | Active | 3% | 102% | 44% | Activity [35]: Active; Activity [36]: Active
